Results from ChEMBL document CHEMBL4431391, “Exploration of substituted arylpiperazine-tetrazoles as promising dual norepinephrine and dopamine reuptake inhibitors” (Bioorg Med Chem, 2016).

Columns and labels:
Type in all cases: cell-based
[1] = biological target: Sodium-dependent noradrenaline transporter (Homo sapiens, UniProt P23975); assay: Inhibition of [3H]-5-norepinephrine reuptake in human NET expressed in HEK293 cells by liquid scintillation counting method
Outline: (§1)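 HEK-293 cells grown in FBS-supplemented medium, transfected with human transporter (hDAT or hNET). Uptake of radiolabeled substrate ([3H]-DA for DAT, [3H]-NE for NET) at 20 nM was measured, with inhibition assessed as reduced uptake. Method adapted with slight modification from a literature procedure.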

[2] = biological target: Sodium-dependent dopamine transporter (Homo sapiens, UniProt Q01959); assay: Inhibition of [3H]-5-dopamine reuptake in human DAT expressed in HEK293 cells by liquid scintillation counting method; outline: as §1
[3] = biological target: Sodium-dependent serotonin transporter (Homo sapiens, UniProt P31645); assay: Inhibition of [3H]-5-hydroxytryptamine reuptake in human SERT expressed in HEK293 cells by liquid scintillation counting method
Sodium-dependent serotonin transporter, sequence (P31645 whole entry): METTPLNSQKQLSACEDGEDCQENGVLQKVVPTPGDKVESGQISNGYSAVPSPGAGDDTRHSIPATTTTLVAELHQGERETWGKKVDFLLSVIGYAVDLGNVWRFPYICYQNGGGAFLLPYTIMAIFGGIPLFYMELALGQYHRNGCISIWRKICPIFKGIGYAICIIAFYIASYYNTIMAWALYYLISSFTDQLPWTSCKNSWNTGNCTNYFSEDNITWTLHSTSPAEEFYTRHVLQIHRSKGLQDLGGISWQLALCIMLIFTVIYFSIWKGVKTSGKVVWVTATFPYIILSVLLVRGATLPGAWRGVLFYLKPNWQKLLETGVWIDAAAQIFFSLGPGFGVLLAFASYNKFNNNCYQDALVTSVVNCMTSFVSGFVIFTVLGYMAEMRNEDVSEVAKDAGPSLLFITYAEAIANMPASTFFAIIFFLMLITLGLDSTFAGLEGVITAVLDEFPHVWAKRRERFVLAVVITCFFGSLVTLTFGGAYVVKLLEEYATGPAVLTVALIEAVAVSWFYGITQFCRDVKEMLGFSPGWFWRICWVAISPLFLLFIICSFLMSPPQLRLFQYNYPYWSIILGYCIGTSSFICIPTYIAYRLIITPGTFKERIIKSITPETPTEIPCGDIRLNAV

Sodium-dependent dopamine transporter, sequence (Q01959 whole entry): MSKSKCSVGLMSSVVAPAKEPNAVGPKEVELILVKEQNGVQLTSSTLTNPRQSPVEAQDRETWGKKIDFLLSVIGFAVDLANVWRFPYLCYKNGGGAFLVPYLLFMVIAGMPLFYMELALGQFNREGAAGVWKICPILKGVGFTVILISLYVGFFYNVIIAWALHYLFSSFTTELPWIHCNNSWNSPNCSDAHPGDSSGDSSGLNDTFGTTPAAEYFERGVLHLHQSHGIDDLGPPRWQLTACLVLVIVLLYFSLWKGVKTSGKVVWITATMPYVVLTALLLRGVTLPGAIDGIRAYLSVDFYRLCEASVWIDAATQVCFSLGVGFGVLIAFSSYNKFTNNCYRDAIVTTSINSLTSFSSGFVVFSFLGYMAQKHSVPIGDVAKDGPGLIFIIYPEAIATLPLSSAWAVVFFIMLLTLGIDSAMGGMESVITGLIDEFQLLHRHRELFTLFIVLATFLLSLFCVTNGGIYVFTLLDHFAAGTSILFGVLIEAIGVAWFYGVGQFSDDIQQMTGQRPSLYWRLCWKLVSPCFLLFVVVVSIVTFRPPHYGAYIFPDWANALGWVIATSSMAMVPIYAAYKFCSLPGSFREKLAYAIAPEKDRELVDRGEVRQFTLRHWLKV
Sodium-dependent noradrenaline transporter, sequence (P23975 whole entry): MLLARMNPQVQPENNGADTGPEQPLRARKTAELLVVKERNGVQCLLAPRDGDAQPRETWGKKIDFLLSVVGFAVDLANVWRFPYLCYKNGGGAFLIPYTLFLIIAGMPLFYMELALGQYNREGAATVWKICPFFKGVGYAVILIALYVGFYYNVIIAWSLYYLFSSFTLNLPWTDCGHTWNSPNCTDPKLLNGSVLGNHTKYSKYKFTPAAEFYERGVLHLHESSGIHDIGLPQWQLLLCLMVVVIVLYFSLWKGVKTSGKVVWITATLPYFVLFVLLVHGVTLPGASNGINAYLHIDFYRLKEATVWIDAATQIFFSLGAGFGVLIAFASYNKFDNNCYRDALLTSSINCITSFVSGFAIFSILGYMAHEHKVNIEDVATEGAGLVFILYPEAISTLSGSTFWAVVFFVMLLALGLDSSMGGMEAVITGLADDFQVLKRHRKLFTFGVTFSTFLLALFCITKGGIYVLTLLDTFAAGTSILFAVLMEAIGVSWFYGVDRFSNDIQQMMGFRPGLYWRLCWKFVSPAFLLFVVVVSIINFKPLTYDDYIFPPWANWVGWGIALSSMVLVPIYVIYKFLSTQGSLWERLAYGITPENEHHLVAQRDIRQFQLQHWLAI

| SMILES | IC50 [1] | IC50 [2] | IC50 [3] |
| --- | --- | --- | --- |
| Clc1ccc(N2CCN(CCCCn3nnnc3C(c3ccccc3)c3ccccc3)CC2)cc1 | > 10000 nM | > 10000 nM | > 10000 nM |
| c1ccc(C(c2ccccc2)c2nnnn2CCCCN2CCN(c3ccccn3)CC2)cc1 | 4700 nM | > 10000 nM | > 10000 nM |
| Clc1ccc(N2CCN(CCn3nnnc3C(c3ccccc3)c3ccccc3)CC2)cc1 | > 10000 nM | > 10000 nM | > 10000 nM |
| Clc1cccc(N2CCN(CCn3nnnc3C(c3ccccc3)c3ccccc3)CC2)c1Cl | > 10000 nM | > 10000 nM | > 10000 nM |
| COc1ccccc1N1CCN(CCCCn2nnnc2C(c2ccccc2)c2ccccc2)CC1 | 10000 nM | > 10000 nM | > 10000 nM |
| FC(F)(F)c1cccc(N2CCN(CCCn3nnnc3C(c3ccccc3)c3ccccc3)CC2)c1 | 2480 nM | 5580 nM |  |
| Clc1ccc(N2CCN(CCCn3nnnc3C(c3ccccc3)c3ccccc3)CC2)cc1Cl | 4000 nM | 4200 nM |  |
| c1ccc(C(c2ccccc2)c2nnnn2CCN2CCN(c3ccccn3)CC2)cc1 | > 10000 nM | > 10000 nM | > 10000 nM |
| Fc1ccc(N2CCN(CCCn3nnnc3C(c3ccccc3)c3ccccc3)CC2)c(F)c1 | 2160 nM | 2900 nM |  |
| COc1ccccc1N1CCN(CCn2nnnc2C(c2ccccc2)c2ccccc2)CC1 | > 10000 nM | > 10000 nM | > 10000 nM |
| c1ccc(C(c2ccccc2)c2nnnn2CCCCN2CCN(c3ncccn3)CC2)cc1 | 8540 nM | > 10000 nM | > 10000 nM |
| Clc1ccc(N2CCN(CCCn3nnnc3C(c3ccccc3)c3ccccc3)CC2)c(Cl)c1 | 2050 nM | 3590 nM |  |
| FC(F)(F)c1ccc(N2CCN(CCCn3nnnc3C(c3ccccc3)c3ccccc3)CC2)cc1 | > 10000 nM | > 10000 nM |  |
| c1ccc(C(c2ccccc2)c2nnnn2CCN2CCN(c3ncccn3)CC2)cc1 | > 10000 nM | > 10000 nM | > 10000 nM |
| Clc1cccc(N2CCN(CCCCn3nnnc3C(c3ccccc3)c3ccccc3)CC2)c1Cl | 8870 nM | > 10000 nM | > 10000 nM |

Now those with a lower IC50 [1], led by results:

| IC50 [1] | IC50 [2] | IC50 [3] | SMILES |
| --- | --- | --- | --- |
| 1200 nM | 910 nM |  | Brc1ccc(N2CCN(CCCn3nnnc3C(c3ccccc3)c3ccccc3)CC2)cc1 |
| 1090 nM | 2250 nM |  | Fc1ccc(C(F)(F)F)cc1N1CCN(CCCn2nnnc2C(c2ccccc2)c2ccccc2)CC1 |
| 350 nM | 1330 nM |  | Fc1ccccc1N1CCN(CCCn2nnnc2C(c2ccccc2)c2ccccc2)CC1 |
| 500 nM | 1040 nM | > 10000 nM | COc1ccccc1N1CCN(CCCn2nnnc2C(c2ccccc2)c2ccccc2)CC1 |
| 1620 nM | 4740 nM |  | Clc1cccc(N2CCN(CCCn3nnnc3C(c3ccccc3)c3ccccc3)CC2)c1 |
| 1720 nM | 3720 nM |  | Cc1cccc(C)c1N1CCN(CCCn2nnnc2C(c2ccccc2)c2ccccc2)CC1 |
| 1100 nM | 2250 nM |  | Fc1cc(Cl)ccc1N1CCN(CCCn2nnnc2C(c2ccccc2)c2ccccc2)CC1 |
| 460 nM | 1200 nM | > 10000 nM | Clc1ccc(N2CCN(CCCn3nnnc3C(c3ccccc3)c3ccccc3)CC2)cc1 |
| 870 nM | 1420 nM |  | Cc1ccc(N2CCN(CCCn3nnnc3C(c3ccccc3)c3ccccc3)CC2)cc1 |
| 1450 nM | 1640 nM |  | c1ccc(C(c2ccccc2)c2nnnn2CCCN2CCN(c3ccccc3)CC2)cc1 |
| 920 nM | 1430 nM | > 10000 nM | c1ccc(C(c2ccccc2)c2nnnn2CCCN2CCN(c3ccccn3)CC2)cc1 |
| 1100 nM | 3040 nM | > 10000 nM | Clc1cccc(N2CCN(CCCn3nnnc3C(c3ccccc3)c3ccccc3)CC2)c1Cl |
| 1060 nM | 3850 nM |  | COc1ccc(N2CCN(CCCn3nnnc3C(c3ccccc3)c3ccccc3)CC2)cc1 |
| 1890 nM | 1470 nM |  | Fc1cccc(N2CCN(CCCn3nnnc3C(c3ccccc3)c3ccccc3)CC2)c1 |
| 670 nM | 1010 nM |  | Clc1ccccc1N1CCN(CCCn2nnnc2C(c2ccccc2)c2ccccc2)CC1 |
| 800 nM | 1140 nM | > 10000 nM | c1ccc(C(c2ccccc2)c2nnnn2CCCN2CCN(c3ncccn3)CC2)cc1 |
| 510 nM | 820 nM |  | Fc1cccc(F)c1N1CCN(CCCn2nnnc2C(c2ccccc2)c2ccccc2)CC1 |
| 80 nM | 2480 nM |  | Fc1ccc(N2CCN(CCCn3nnnc3C(c3ccccc3)c3ccccc3)CC2)cc1 |
